In ChEMBL document CHEMBL2010734, “A thiopyranchromenone and other chromone derivatives from an Endolichenic fungus, Preussia africana” (J Nat Prod, 2012):
The source made the active and inactive calls. The calls are words filed in the database; no cut-off is given here.

How the values were obtained:
Type in all cases: functional, cell-based
HCT-116 [1] = experiment: Cytotoxicity against human HCT116 cells after 48 hrs by MTS assay; details: HCT-116, 48 h
How it was run: (§1)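 MTS assay in triplicate. Cells seeded at (2−5) × 10³ per well, with the number set by growth rate, and allowed to attach overnight. Medium then replaced with medium containing 0.1% DMSO or serial dilutions of compounds made from 100 mM DMSO stocks. Cisplatin served as positive control. Incubation 48 h at 37 °C in humidified 5% CO2. MTS added, then 90 min at 37 °C in the dark. IC50 derived.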

A549 [2] = experiment: Cytotoxicity against human A549 cells after 48 hrs by MTS assay; details: A549, 48 h; how it was run: as §1
HeLa [3] = experiment: Cytotoxicity against human HeLa cells after 48 hrs by MTS assay; how it was run: as §1
HCT-116 [4] = experiment: Cytotoxicity against human HCT116 cells at 20 ug/ml after 48 hrs by MTS assay
How it was run: (§2)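 Cells seeded at (2−5) × 10^3 per well depending on growth rate, attached overnight, then medium replaced with medium containing test compound (serial dilutions from 100 mM DMSO stock) or 0.1% DMSO vehicle; cisplatin as positive control. Incubated 48 h at 37 °C, humidified 5% CO2. MTS added, 90 min at 37 °C in the dark, proliferation read. Triplicate.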

HeLa [5] = experiment: Cytotoxicity against human HeLa cells at 20 ug/ml after 48 hrs by MTS assay; how it was run: as §2
A549 [6] = experiment: Cytotoxicity against human A549 cells at 20 ug/ml after 48 hrs by MTS assay; how it was run: as §2
MCF7 [7] = experiment: Cytotoxicity against human MCF7 cells at 20 ug/ml after 48 hrs by MTS assay; how it was run: as §2
MCF7 [8] = experiment: Cytotoxicity against human MCF7 cells after 48 hrs by MTS assay; details: MCF7, 48 h; how it was run: as §2

SMILES	IC50 (HCT-116 [1])	IC50 (A549 [2])	IC50 (HeLa [3])	Activity (HCT-116 [4])	Activity (HeLa [5])	Activity (A549 [6])	Activity (MCF7 [7])	IC50 (MCF7 [8])
COC(=O)[C@@]1(O)c2c(oc3cccc(O)c3c2=O)S[C@@H](C)[C@H]1O [PREUSSOCHROMONE A]	25.9 µM	8.34 µM	25.5 µM					
COC(=O)[C@]1(O)[C@H](O)[C@H](C)[C@H]2Oc3cccc(O)c3C(=O)[C@H]21				inactive	inactive	inactive	inactive	
COC1=CC(=O)c2c(O)cc(OC)c3c2[C@]1(O)COC3=O [PREUSSOCHROMONE C]	15.1 µM	5.75 µM	30 µM					41.2 µM
COC(=O)[C@]1(O)C(=O)[C@H](C)[C@H]2Oc3cccc(O)c3C(=O)[C@@H]21				inactive	inactive	inactive	inactive	
COC(=O)[C@]1(O)[C@@H](O)[C@H](C)[C@H]2Oc3cccc(O)c3C(=O)[C@@H]21				inactive	inactive	inactive	inactive	
COC(=O)[C@H]1c2c(oc3cccc(O)c3c2=O)C[C@](C)(O)[C@H]1O				inactive	inactive	inactive	inactive	
